Measured values pooled from the literature.
Compare with care: the assays were run in different laboratories.
Target: Proto-oncogene tyrosine-protein kinase Src (SRC, Homo sapiens, UniProt P12931)

SMILES	read-out	method	concentration	remaining binding
CN(C)c1nccc(-c2cnc3ncccn23)n1	binding	–	1 µM	89%
O=C(c1ccc(Nc2nccc(-c3cc4ccccc4s3)n2)cc1)N1CCC(N2CCCC2)CC1	binding	competition with immobilised ligand	1 µM	63%
CN(C)c1ncnc(-c2ccc3nc(Nc4cc(CN5CCN(C(=O)CC(F)(F)F)CC5)ccn4)[nH]c3c2)c1Cl	cell-free assay	competition with immobilised ligand	1 µM	100%
O=C(c1ccc(Nc2ncc(Cl)c(-c3ccc(Cl)s3)n2)cc1)N1CCC(N2CCCC2)CC1	binding	competition with immobilised ligand	1 µM	77%
CCN1CCN(Cc2ccc(C(=O)Nc3ccc(C)c(Oc4ccc5c(c4)CC(=O)N5)c3)cc2C(F)(F)F)CC1	binding	competition with immobilised ligand	1 µM	78%
N[C@H]1CCN(c2nccc(-c3cnn4ncccc34)n2)C1	binding	–	1 µM	88%
COc1cc(-c2cn(C3CCc4ccccc4N(CC(F)(F)F)C3=O)nn2)ccc1-n1ccc(C)n1 (stereo not shown)	cell-free assay	competition with immobilised ligand	1 µM	100%
C[C@@H](c1ccc(-n2cnc3c(N)ncnc32)cc1)N1CCc2nn(C)c(Cc3ccccc3)c2C1=O	binding	competition with immobilised ligand	0.1 µM	98%
Cc1cnn2ncc(-c3ccnc(N(C)C)n3)c2c1	binding	–	1 µM	100%
O=C(NCCCN1CCOCC1)c1ccc(Nc2nccc(-c3cc4ccccc4s3)n2)cc1	binding	competition with immobilised ligand	1 µM	100%
CN(C(=O)c1ccccc1)c1cc(N(C)c2ccc3c(c2)CCc2ccc(C(=O)NCCN4CCOCC4)cc2C3=O)ccc1F	cell-free assay	competition with immobilised ligand	1 µM	98%
COc1cnc(Nc2cccc(S(N)(=O)=O)c2)nc1N1CCN(c2ccccc2)CC1	binding	competition with immobilised ligand	1 µM	100%
C=CC(=O)N1CCC(C(=O)NCC(=O)N2CCN(c3nc(-c4cnc(N)nc4C(F)F)nc(N4CCOCC4)n3)CC2)CC1	binding	competition with immobilised ligand	1 µM	91%
O=C(NCC1CCOCC1)c1n[nH]cc1NC(=O)c1c(F)cccc1F	binding	competition with immobilised ligand	1 µM	86%
C[C@@H]1CCN(c2nccc(-c3cnn4ncccc34)n2)C1	binding	–	1 µM	92%
C[C@@H](c1cccc(C#N)c1)n1cc(Cl)cc(C(N)=O)c1=N	cell-free assay	competition with immobilised ligand	1 µM	99%
CN(C)c1nccc(-c2cnn3ncccc23)n1	binding	–	1 µM	100%
CN([C@@H]1CCc2c(CC(=O)O)c3cc(S(C)(=O)=O)ccc3n2C1)S(=O)(=O)c1ccc(F)cc1	cell-free assay	competition with immobilised ligand	1 µM	96%
N#Cc1ccccc1CSc1nnc2c(n1)[nH]c1ccccc12	binding	competition with immobilised ligand	10 µM	100%
COc1ccc2c(O[C@@H]3C[C@H]4C(=O)N[C@]5(C(=O)O)CC5/C=C\CCCCC[C@H](NC(=O)OC5CCCC5)C(=O)N4C3)cc(-c3csc(NC(=O)C(C)C)n3)nc2c1C (stereo partly shown)	cell-free assay	competition with immobilised ligand	1 µM	100%
c1cnn2ncc(-c3ccnc(N4CCC45COC5)n3)c2c1	binding	–	1 µM	100%
CCC(=N\O)/C(C)=C/c1ccc(F)cc1	cell-free assay	competition with immobilised ligand	1 µM	91%
Nc1ncc2c(n1)-c1c([nH]c3ccc(C#CC4CC4)cc13)CCCC2	binding	competition with immobilised ligand	1 µM	100%
CCOC(=O)c1cc2cc(-c3cc(C(=O)NCc4ccc(C(=O)O)cc4)nn3C)ccc2[nH]1	cell-free assay	competition with immobilised ligand	0.1 µM	93%
CN(c1nccc(-c2cnn3ncccc23)n1)C1CC1	binding	–	1 µM	100%
